Assay results reported in ChEMBL document CHEMBL1150393, “Evaluation of radiolabeled (hetero)aromatic analogues of N-(2-diethylaminoethyl)-4-iodobenzamide for imaging and targeted radionuclide therapy of melanoma” (J Med Chem, 2008).

Key:
[1] = Binding affinity to melanin in phosphate buffer solution; design: concentration or dose not given beside the values; conditions: tested as the 125I-labelled form
[2] = Binding affinity to melanin in water; design: concentration or dose not given beside the values; conditions: tested as the 125I-labelled form
[3] = Drug excretion in mouse B16-F0 cells bearing C57BL/6 mouse urine at 0.74 to 0.92 MBq, iv after 72 hrs; type: ADME, organism-based; conditions: in vivo
Outline: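 Urine was collected from two B16-F0 tumour-bearing C57BL6 mice for up to 72 h after iv tail-vein injection of the [¹²⁵I]-labelled compound (0.1 µmol). Samples were counted to give cumulative urinary excretion as %ID.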

[4] = Biodistribution in Stomach content of C57BL/6 mouse bearing mouse B16-F0 cells at 0.74 to 0.92 MBq, iv after 3 hrs; type: ADME, organism-based; conditions: in vivo
Outline: (§1)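 Male C57BL6 mice with s.c. left-flank B16-F0 melanoma (5 × 10⁵ cells in PBS). Two mice per time point frozen in liquid nitrogen after CO₂ sacrifice. Eight 40 µm whole-body cryosections per mouse read by multiwire proportional counter. cpm/mm² converted to kBq/g and expressed as %ID/g.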

[5] = Biodistribution in Stomach content of C57BL/6 mouse bearing mouse B16-F0 cells at 0.74 to 0.92 MBq, iv after 6 hrs; type: ADME, organism-based; conditions: in vivo; outline: as §1
[6] = test system: Pancreas; assay: Biodistribution in pancreas of C57BL/6 mouse bearing mouse B16-F0 cells at 0.74 to 0.92 MBq, iv after 1 hr; type: ADME, organism-based; conditions: in vivo; outline: as §1
[7] = Biodistribution in uvea of C57BL/6 mouse bearing mouse B16-F0 cells at 0.74 to 0.92 MBq, iv after 72 hrs; type: ADME, organism-based, Uveal tract; conditions: in vivo
Outline: (§2)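 [¹²⁵I]-labelled compound given iv by tail vein (0.1 µmol per mouse) to male C57BL6 mice bearing s.c. B16-F0 flank tumours (5 × 10⁵ cells in PBS). Two mice per time point were killed by CO₂, frozen in liquid nitrogen and cut into 40 µm cryosections, eight slices per mouse. Slice radioactivity was read on a multiwire proportional counter, converted to kBq/g and reported as %ID/g.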

[8] = Biodistribution in tumor of C57BL/6 mouse bearing mouse B16-F0 cells at 0.74 to 0.92 MBq, iv after 6 hrs; type: ADME, organism-based, Neoplasm; conditions: in vivo; outline: as §2
[9] = Biodistribution in Stomach content of C57BL/6 mouse bearing mouse B16-F0 cells at 0.74 to 0.92 MBq, iv after 1 hr; type: ADME, organism-based; conditions: in vivo; outline: as §1
[10] = Biodistribution in intestinal content of C57BL/6 mouse bearing mouse B16-F0 cells at 0.74 to 0.92 MBq, iv after 1 hr; type: ADME, organism-based; conditions: in vivo; outline: as §1
[11] = test system: Spleen; assay: Biodistribution in spleen of C57BL/6 mouse bearing mouse B16-F0 cells at 0.74 to 0.92 MBq, iv after 1 hr; type: ADME, organism-based; conditions: in vivo; outline: as §2
[12] = test system: Muscle tissue; assay: Biodistribution in muscle of C57BL/6 mouse bearing mouse B16-F0 cells at 0.74 to 0.92 MBq, iv after 3 hrs; type: ADME, organism-based; conditions: in vivo; outline: as §1
[13] = Biodistribution in uvea of C57BL/6 mouse bearing mouse B16-F0 cells at 0.74 to 0.92 MBq, iv after 1 hr; type: ADME, organism-based, Uveal tract; conditions: in vivo; outline: as §2
[14] = test system: Liver; assay: Biodistribution in liver of C57BL/6 mouse bearing mouse B16-F0 cells at 0.74 to 0.92 MBq, iv after 1 hr; type: ADME, organism-based; conditions: in vivo; outline: as §1
[15] = test system: Lung; assay: Biodistribution in lung of C57BL/6 mouse bearing mouse B16-F0 cells at 0.74 to 0.92 MBq, iv after 1 hr; type: ADME, organism-based; conditions: in vivo; outline: as §1
[16] = test system: Kidney; assay: Biodistribution in kidney of C57BL/6 mouse bearing mouse B16-F0 cells at 0.74 to 0.92 MBq, iv after 1 hr; type: ADME, organism-based; conditions: in vivo; outline: as §1
[17] = Biodistribution in tumor of C57BL/6 mouse bearing mouse B16-F0 cells at 0.74 to 0.92 MBq, iv after 1 hr; type: ADME, organism-based, Neoplasm; conditions: in vivo; outline: as §2
[18] = Biodistribution in tumor of C57BL/6 mouse bearing mouse B16-F0 cells at 0.74 to 0.92 MBq, iv after 24 hrs; type: ADME, organism-based, Neoplasm; conditions: in vivo; outline: as §2
[19] = Biodistribution in intestinal content of C57BL/6 mouse bearing mouse B16-F0 cells at 0.74 to 0.92 MBq, iv after 24 hrs; type: ADME, organism-based; conditions: in vivo; outline: as §1
[20] = test system: Liver; assay: Biodistribution in liver of C57BL/6 mouse bearing mouse B16-F0 cells at 0.74 to 0.92 MBq, iv after 3 hrs; type: ADME, organism-based; conditions: in vivo; outline: as §1
[21] = Biodistribution in intestinal content of C57BL/6 mouse bearing mouse B16-F0 cells at 0.74 to 0.92 MBq, iv after 3 hrs; type: ADME, organism-based; conditions: in vivo; outline: as §1
[22] = Ratio of drug level in tumor to lung of C57BL/6 mouse bearing mouse B16-F0 cells at 0.74 to 0.92 MBq, iv after 1 hr; type: ADME, organism-based; conditions: in vivo
Outline: (§3)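 Tumour and organ radioactive concentrations came from whole-body cryosection counting (40 µm slices, eight per mouse, two mice per time) after tail-vein injection of the [¹²⁵I]-labelled compound (0.1 µmol) into male C57BL6 mice bearing s.c. B16-F0 melanoma. Each value is the ratio of the tumour concentration to the organ concentration.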

[23] = Ratio of drug level in tumor to liver of C57BL/6 mouse bearing mouse B16-F0 cells at 0.74 to 0.92 MBq, iv after 1 hr; type: ADME, organism-based; conditions: in vivo; outline: as §3
[24] = Biodistribution in intestinal content of C57BL/6 mouse bearing mouse B16-F0 cells at 0.74 to 0.92 MBq, iv after 6 hrs; type: ADME, organism-based; conditions: in vivo; outline: as §1
[25] = Biodistribution in tumor of C57BL/6 mouse bearing mouse B16-F0 cells at 0.74 to 0.92 MBq, iv after 3 hrs; type: ADME, organism-based, Neoplasm; conditions: in vivo; outline: as §2
[26] = test system: Muscle tissue; assay: Biodistribution in muscle of C57BL/6 mouse bearing mouse B16-F0 cells at 0.74 to 0.92 MBq, iv after 1 hr; type: ADME, organism-based; conditions: in vivo; outline: as §1
[27] = Biodistribution in uvea of C57BL/6 mouse bearing mouse B16-F0 cells at 0.74 to 0.92 MBq, iv after 6 hrs; type: ADME, organism-based, Uveal tract; conditions: in vivo; outline: as §2
[28] = Biodistribution in tumor of C57BL/6 mouse bearing mouse B16-F0 cells at 0.74 to 0.92 MBq, iv after 72 hrs; type: ADME, organism-based, Neoplasm; conditions: in vivo; outline: as §2
[29] = Biodistribution in uvea of C57BL/6 mouse bearing mouse B16-F0 cells at 0.74 to 0.92 MBq, iv after 3 hrs; type: ADME, organism-based, Uveal tract; conditions: in vivo; outline: as §2
[30] = test system: Blood; assay: Biodistribution in blood of C57BL/6 mouse bearing mouse B16-F0 cells at 0.74 to 0.92 MBq, iv after 1 hr; type: ADME, organism-based; conditions: in vivo; outline: as §1
[31] = Biodistribution in uvea of C57BL/6 mouse bearing mouse B16-F0 cells at 0.74 to 0.92 MBq, iv after 24 hrs; type: ADME, organism-based, Uveal tract; conditions: in vivo; outline: as §2
[32] = Partition coefficient, log P in phosphate buffer solution at pH 7.4; type: physicochemical
Outline: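 Shake-flask partition: 50 µM [¹²⁵I]-labelled compound in phosphate buffer pH 7.4 was mixed with 2 mL n-octanol. Each phase was γ-counted, P was taken as the octanol/buffer activity ratio, and log P was reported.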

[33] = Ratio of drug level in tumor to liver of C57BL/6 mouse bearing mouse B16-F0 cells at 0.74 to 0.92 MBq, iv after 3 hrs; type: ADME, organism-based; conditions: in vivo; outline: as §3
[34] = test system: Brain; assay: Biodistribution in brain of C57BL/6 mouse bearing mouse B16-F0 cells at 0.74 to 0.92 MBq, iv after 1 hr; type: ADME, organism-based; conditions: in vivo; outline: as §1
[35] = Biodistribution in gall bladder of C57BL/6 mouse bearing mouse B16-F0 cells at 0.74 to 0.92 MBq, iv after 3 hrs; type: ADME, organism-based; conditions: in vivo; outline: as §1
[36] = test system: Thyroid gland; assay: Biodistribution in thyroid of C57BL/6 mouse bearing mouse B16-F0 cells at 0.74 to 0.92 MBq, iv after 1 hr; type: ADME, organism-based; conditions: in vivo; outline: as §2
[37] = test system: Thyroid gland; assay: Biodistribution in thyroid of C57BL/6 mouse bearing mouse B16-F0 cells at 0.74 to 0.92 MBq, iv after 6 hrs; type: ADME, organism-based; conditions: in vivo; outline: as §2
[38] = test system: Thyroid gland; assay: Biodistribution in thyroid of C57BL/6 mouse bearing mouse B16-F0 cells at 0.74 to 0.92 MBq, iv after 3 hrs; type: ADME, organism-based; conditions: in vivo; outline: as §2
[39] = test system: Thyroid gland; assay: Biodistribution in thyroid of C57BL/6 mouse bearing mouse B16-F0 cells at 0.74 to 0.92 MBq, iv after 24 hrs; type: ADME, organism-based; conditions: in vivo; outline: as §2
[40] = Ratio of drug level in tumor to brain of C57BL/6 mouse bearing mouse B16-F0 cells at 0.74 to 0.92 MBq, iv after 1 hr; type: ADME, organism-based; conditions: in vivo; outline: as §3

## CCN(CC)CCNC(=O)c1cnc2cc(I)ccc2n1
[1]
  Activity: 47.3%
[2]
  Activity: 67.4%

## CCN(CC)CCNC(=O)c1cn2cc([125I])ccc2n1.Cl.Cl
[3]
  Activity: 36.8%
[4]
  Drug uptake: 5.19 % ID/g
[5]
  Drug uptake: 16.57 % ID/g
[6]
  Drug uptake: 7.52 % ID/g
[7]
  Drug uptake: 9.55 % ID/g
[8]
  Drug uptake: 8.1 % ID/g
[9]
  Drug uptake: 4.55 % ID/g
[10]
  Drug uptake: 9.48 % ID/g
[11]
  Drug uptake: 13.07 % ID/g
[12]
  Drug uptake: 0.09 % ID/g
[13]
  Drug uptake: 17.43 % ID/g
[14]
  Drug uptake: 3.97 % ID/g
[15]
  Drug uptake: 2.42 % ID/g
[16]
  Drug uptake: 2.99 % ID/g
[17]
  Drug uptake: 5.7 % ID/g
[18]
  Drug uptake: 8 % ID/g
[19]
  Drug uptake: 2.68 % ID/g
[20]
  Drug uptake: 0.99 % ID/g
[21]
  Drug uptake: 78.03 % ID/g
[22]
  Ratio: 2.34
[23]
  Ratio: 1.43
[24]
  Drug uptake: 56.39 % ID/g
[25]
  Drug uptake: 7.1 % ID/g
[26]
  Drug uptake: 0.51 % ID/g
[27]
  Drug uptake: 26.81 % ID/g
[28]
  Drug uptake: 2.7 % ID/g
[29]
  Drug uptake: 19.18 % ID/g
[30]
  Drug uptake: 0.68 % ID/g
[31]
  Drug uptake: 11.54 % ID/g
[32]
  logD: 0.71
[33]
  Ratio: 7.21

## CCN(CC)CCNC(=O)c1cc2cc(I)ccc2[nH]1
[1]
  Activity: 43.1%
[2]
  Activity: 79.8%

## CCN(CC)CCNC(=O)c1cc2c([125I])cccc2s1.Cl
[34]
  Drug uptake: 0.81 % ID/g
[3]
  Activity: 52.6%
[4]
  Drug uptake: 5.93 % ID/g
[5]
  Drug uptake: 18.77 % ID/g
[7]
  Drug uptake: 9.22 % ID/g
[8]
  Drug uptake: 8.7 % ID/g
[9]
  Drug uptake: 20 % ID/g
[10]
  Drug uptake: 71.13 % ID/g
[11]
  Drug uptake: 3.88 % ID/g
[35]
  Drug uptake: 65.56 % ID/g
[13]
  Drug uptake: 16.09 % ID/g
[14]
  Drug uptake: 2.21 % ID/g
[15]
  Drug uptake: 3.69 % ID/g
[16]
  Drug uptake: 5.61 % ID/g
[17]
  Drug uptake: 12.5 % ID/g
[36]
  Drug uptake: 24.03 % ID/g
[18]
  Drug uptake: 7.3 % ID/g
[20]
  Drug uptake: 1.25 % ID/g
[21]
  Drug uptake: 73.02 % ID/g
[22]
  Ratio: 3.38
[37]
  Drug uptake: 139.12 % ID/g
[38]
  Drug uptake: 67.21 % ID/g
[23]
  Ratio: 5.64
[24]
  Drug uptake: 37.7 % ID/g
[25]
  Drug uptake: 10 % ID/g
[26]
  Drug uptake: 0.77 % ID/g
[27]
  Drug uptake: 16.29 % ID/g
[28]
  Drug uptake: 1.7 % ID/g
[29]
  Drug uptake: 19.51 % ID/g
[30]
  Drug uptake: 1.37 % ID/g
[31]
  Drug uptake: 11.06 % ID/g
[39]
  Drug uptake: 79.82 % ID/g
[32]
  logD: 1.54
[40]
  Ratio: 15.4
[33]
  Ratio: 7.98

## CCN(CC)CCNC(=O)c1cn2cc(I)ccc2n1
[1]
  Activity: 11.6%
[2]
  Activity: 75.3%

## CCN(CC)CCNC(=O)c1ccc2cc(I)ccc2n1
[1]
  Activity: 43.2%
[2]
  Activity: 87.4%

## CCN(CC)CCNC(=O)c1ccc2cc(I)ccc2c1
[1]
  Activity: 50.9%
[2]
  Activity: 80.8%
